Assay results pooled from the literature.
Organism: Pseudomonas aeruginosa
Observed: microbial growth

| Compound | method | strain | time | MIC |
| --- | --- | --- | --- | --- |
| C=CCn1c(-c2ccc(Cl)c(Cl)c2)nc2ccccc21 | broth dilution | ATCC27853 | – | 512 µg/mL |
| CCN1CCN(C(=O)N[C@@H](C(=O)N[C@@H]2C(=O)N3C(C(=O)O)=C(CSc4nnnn4C)CS[C@H]23)c2ccc(O)cc2)C(=O)C1=O | broth dilution | PAO1 | – | 4 µg/mL |
| Cc1ccccc1NCc1ccc(Oc2ccccn2)cc1 | – | – | – | > 50 µg/mL |
| COc1c(C)c(OCc2ccccc2)c(C)c(O)c1C(=O)/C=C/c1ccccc1 | broth dilution | ATCC27853 | – | 5000 µg/mL |
| Cc1ccc2nc(-c3ccc(Cl)cc3)n(Cc3ccccc3)c2c1 | broth dilution | ATCC27853 | – | 64 µg/mL |
| CN(C)[C@@H]1C(O)=C(C(N)=O)C(=O)[C@@]2(O)C(O)=C3C(=O)c4c(cc5ccccc5c4O)C[C@H]3C[C@@H]12 | broth dilution | ATCC27853 | – | 32 µg/mL |
| Cc1ccc(C)n1-c1ccc(-c2n[nH]c(=S)[nH]2)cc1 | broth dilution | ATCC10145 | 18 h | 8 µg/mL |
| CCCCC(=O)N1C(=O)/C(=C(/C)O)C(=O)C1CC(C)C (stereo not shown) | – | PA01 | – | > 200 µg/mL |
| O=C(CCCCCCCCCC[P+](c1ccccc1)(c1ccccc1)c1ccccc1)Nc1ccc(O)c(O)c1.[Br-] | broth dilution | ATCC27853 | 18 h | > 32 µg/mL |
| CC1(C)SC2C(NC(=O)C(NC(=O)C3=C(O)C4(CC4)NC3=O)c3ccccc3)C(=O)N2C1C(=O)O (stereo not shown) | – | – | – | 25 µg/mL |
| CCCCCCC#Cc1cncc(-c2nnc(SCc3ccc(Cl)cc3)n2C)c1 | – | – | – | ≥ 20 µg/mL |
| CN(C)[C@@H]1C(O)=C(C(N)=O)C(=O)[C@@]2(O)C(O)=C3C(=O)c4c(O)cnc(Cl)c4C[C@H]3C[C@@H]12.Cl | broth dilution | ATCC27853 | – | > 32 µg/mL |
| C[C@H]1[C@H](NC(=O)/C(=N\OC(C)(C)C(=O)O)c2csc(N)n2)C(=O)N1S(=O)(=O)O | agar dilution | ATCC27 | – | 4 µg/mL |
| O=[N+]([O-])c1ccc(-c2nc3cc(F)ccc3[nH]2)o1 | broth dilution | ATCC27853 | – | > 64 µg/mL |
| COc1cc(C(=O)Nc2ccc(C(=O)N[C@@H](CC(N)=O)C(=O)Nc3ccc(C(=O)Nc4ccc(C(=O)Nc5ccc(C(=O)O)cc5)c(O)c4OC(C)C)cc3)cc2)ccc1C#N | – | PA14 | – | > 64 µg/mL |
| CCCc1nc(Cl)c2c(c1O)C(=O)C1=C(O)[C@]3(O)C(=O)C(C(N)=O)=C(O)[C@@H](N(C)C)[C@@H]3C[C@@H]1C2.Cl | broth dilution | ATCC27853 | – | > 32 µg/mL |
| NC1CCCCc2c1[nH]c1ccc(Cl)c(Cl)c21 (stereo not shown) | broth dilution | PAO1 | 18 h | 256 µg/mL |
| CC(C)Oc1c(NC(=O)c2ccc(NC(=O)[C@H](CC(N)=O)NC(=O)c3ccc(NC(=O)c4ccc(NC(=O)c5ccc([N+](=O)[O-])cc5)cc4)cc3)cc2)ccc(C(=O)Nc2ccc(C(=O)O)cc2)c1O | – | PA14 | – | > 64 µg/mL |
| Cc1ncc(O)c2c1C[C@H]1C[C@H]3[C@H](N(C)C)C(O)=C(C(N)=O)C(=O)[C@@]3(O)C(O)=C1C2=O.Cl.Cl | broth dilution | ATCC27853 | – | 16 µg/mL |

| Compound | method | strain | time | MIC |
| --- | --- | --- | --- | --- |
| COc1c(C)c(OC)c(C(=O)/C=C/c2ccccc2)c(OC)c1C | broth dilution | ATCC27853 | – | 5000 µg/mL |
| C/C(=C\c1ccc(O)cc1)C(=O)Nc1ccc(C(=O)N[C@@H](CC(N)=O)C(=O)Nc2ccc(C(=O)Nc3ccc(C(=O)Nc4ccc(C(=O)O)cc4)c(O)c3OC(C)C)cc2)cc1 | – | PA14 | – | 1 µg/mL |
| Clc1cccc(NCc2ccc(Oc3ccccn3)cc2)c1 | – | – | – | > 50 µg/mL |
| CC1=NN(CNc2ccccc2)C(=O)C1=NNn1c(-c2ccccc2)nc2ccccc2c1=O | broth dilution | – | 24 h | 111 µM |
| CCCCCCCCCC(=O)Oc1c(C)c(O)c(C(=O)/C=C/c2ccccc2)c(OC)c1C | broth dilution | ATCC27853 | – | 5000 µg/mL |
| CCCCCCC/C=C/C(=O)N1C(=O)/C(=C(/C)O)C(=O)C1Cc1ccc(OC(C)(C)C)cc1 (stereo not shown) | – | PA01 | – | > 200 µg/mL |
| NC[C@H]1O[C@H](O[C@H]2[C@H](O)[C@@H](O[C@H]3O[C@H](CO)[C@@H](O)[C@H](N)[C@H]3O)[C@H](N)C[C@@H]2N)[C@H](N)C[C@@H]1O | broth dilution | – | – | 13 µM |
| CN(C)c1ccc(-c2ccc3cc4c(c(O)c3c2)C(=O)C2=C(O)[C@]3(O)C(=O)C(C(N)=O)=C(O)[C@@H](N(C)C)[C@@H]3C[C@@H]2C4)cc1 | broth dilution | ATCC27853 | – | 32 µg/mL |
| CN(C)CC(C)(C)CNc1nc(F)c2c(c1O)C(=O)C1=C(O)[C@]3(O)C(=O)C(C(N)=O)=C(O)[C@@H](N(C)C)[C@@H]3C[C@@H]1C2.Cl | broth dilution | ATCC27853 | – | 32 µg/mL |
| CC(=O)Nc1ccc(C(=O)Nc2ccc(C(=O)N[C@@H](CC(N)=O)C(=O)Nc3ccc(C(=O)Nc4ccc(C(=O)Nc5ccc(C(=O)O)cc5)c(O)c4OC(C)C)cc3)cc2)cc1 | – | PA14 | – | > 64 µg/mL |
| CC1=NN(CNC(=O)c2ccccn2)C(=O)C1=NNn1c(-c2ccccc2)nc2ccccc2c1=O | broth dilution | – | 24 h | 52 µM |
| CO[C@@H](C(N)=O)[C@H](NC(=O)c1ccc(NC(=O)c2ccc(C#N)cc2)cc1)C(=O)Nc1ccc(C(=O)Nc2ccc(C(=O)Nc3ccc(C(=O)O)cc3)c(O)c2OC(C)C)cc1 | – | PA14 | – | 0.5 µg/mL |
| CC(C)CC1NC(=O)C(C(=O)NC(C(=O)NC2C(=O)N3C2SC(C)(C)C3C(=O)O)c2ccccc2)=C1O (stereo not shown) | – | – | – | 12.5 µg/mL |
| COc1cc(Cc2cnc(N)nc2N)cc(OC)c1OC | broth dilution | – | 24 h | 8 µg/mL |
| CC(C)Oc1c(NC(=O)c2ccc(NC(=O)[C@H](CC(N)=O)NC(=O)c3ccc(NC(=O)c4ccc(S(C)(=O)=O)cc4)cc3)cc2)ccc(C(=O)Nc2ccc(C(=O)O)cc2)c1O | – | PA14 | – | > 64 µg/mL |
| O=C(O)c1cn(C2CC2)c2cc(N3CCNCC3)c(F)cc2c1=O | broth dilution | ATCC10145 | 18 h | > 5 µg/mL |
| CC(C)Oc1c(NC(=O)c2ccc(NC(=O)[C@H](CC(N)=O)NC(=O)c3ccc(NC(=O)c4ccc([N+](=O)[O-])c5cccnc45)cc3)cc2)ccc(C(=O)Nc2ccc(C(=O)O)cc2)c1O | – | PA14 | – | > 64 µg/mL |
| CCCCCCC/C=C/C(=O)N1C(=O)/C(=C(\O)c2ccc(F)cc2)C(=O)C1CC(C)C (stereo not shown) | – | PA01 | – | > 200 µg/mL |
